In ChEMBL document CHEMBL3098117, “Identification and optimization of an aminoalcohol-carbazole series with antimalarial properties” (ACS Med Chem Lett, 2013):
One block for each compound: values may come before it. The source made the active and inactive calls. No cut-off for these calls is given here.

Columns and labels:
[1] = test system: Plasmodium falciparum; test: Antimalarial activity against Plasmodium falciparum K1 infected in human RBC after 72 hrs by hypoxanthine incorporation assay in presence of serum albumin; format: functional, organism-based; details: for IC50: K1, 72 h
Summary of the method: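 Mixture of drug, human red blood cells and P. falciparum incubated 3 days (72 h) with serum albumin present; growth read as hypoxanthine incorporation.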

[2] = biological target: Voltage-gated inwardly rectifying potassium channel KCNH2 (Homo sapiens, UniProt Q12809); test: Inhibition of human ERG expressed in CHO cells; format: cell-based
[3] = biological target: Cytochrome P450 3A4 (Homo sapiens, UniProt P08684); test: Inhibition of human recombinant CYP3A4 expressed in baculovirus-infected insect cells preincubated for 15 mins followed by substrate addition measured after 30 mins by luminescence assay; format: ADME; details: recombinant enzyme, 0.5 h
[4] = biological target: Cytochrome P450 2D6 (Homo sapiens, UniProt P10635); test: Inhibition of human recombinant CYP2D6 expressed in baculovirus-infected insect cells preincubated for 15 mins followed by substrate addition measured after 30 mins by luminescence assay; format: ADME; details: recombinant enzyme, 0.5 h
[5] = biological target: Cytochrome P450 2C19 (Homo sapiens, UniProt P33261); test: Inhibition of human recombinant CYP2C19 expressed in baculovirus-infected insect cells preincubated for 15 mins followed by substrate addition measured after 30 mins by luminescence assay; format: ADME; details: recombinant enzyme, 0.5 h
[6] = biological target: Cytochrome P450 2C9 (Homo sapiens, UniProt P11712); test: Inhibition of human recombinant CYP2C9 expressed in baculovirus-infected insect cells preincubated for 15 mins followed by substrate addition measured after 30 mins by luminescence assay; format: ADME; details: recombinant enzyme, 0.5 h
[7] = biological target: T1, Cytochrome P450 2C8 (Homo sapiens, UniProt P10632); test: Inhibition of human recombinant CYP2C8 expressed in baculovirus-infected insect cells preincubated for 15 mins followed by substrate addition measured after 30 mins by luminescence assay; format: ADME; details: recombinant enzyme, 0.5 h
T1 sequence (P10632 whole entry): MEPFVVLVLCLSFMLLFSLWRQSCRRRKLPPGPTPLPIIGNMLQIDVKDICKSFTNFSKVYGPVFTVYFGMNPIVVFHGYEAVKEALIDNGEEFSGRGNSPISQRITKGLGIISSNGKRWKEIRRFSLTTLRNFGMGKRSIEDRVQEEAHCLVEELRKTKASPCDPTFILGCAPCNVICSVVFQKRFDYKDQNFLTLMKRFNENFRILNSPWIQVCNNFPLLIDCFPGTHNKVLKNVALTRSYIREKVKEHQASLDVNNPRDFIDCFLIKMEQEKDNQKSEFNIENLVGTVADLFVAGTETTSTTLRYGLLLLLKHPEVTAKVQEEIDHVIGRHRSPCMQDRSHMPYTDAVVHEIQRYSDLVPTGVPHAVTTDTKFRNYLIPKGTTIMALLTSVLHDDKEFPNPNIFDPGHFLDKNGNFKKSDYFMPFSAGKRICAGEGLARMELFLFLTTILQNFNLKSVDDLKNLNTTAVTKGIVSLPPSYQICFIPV

[8] = biological target: T2, Cytochrome P450 2B6 (Homo sapiens, UniProt P20813); test: Inhibition of human recombinant CYP2B6 expressed in baculovirus-infected insect cells preincubated for 15 mins followed by substrate addition measured after 30 mins by luminescence assay; format: ADME; details: recombinant enzyme, 0.5 h
T2 sequence (P20813 whole entry): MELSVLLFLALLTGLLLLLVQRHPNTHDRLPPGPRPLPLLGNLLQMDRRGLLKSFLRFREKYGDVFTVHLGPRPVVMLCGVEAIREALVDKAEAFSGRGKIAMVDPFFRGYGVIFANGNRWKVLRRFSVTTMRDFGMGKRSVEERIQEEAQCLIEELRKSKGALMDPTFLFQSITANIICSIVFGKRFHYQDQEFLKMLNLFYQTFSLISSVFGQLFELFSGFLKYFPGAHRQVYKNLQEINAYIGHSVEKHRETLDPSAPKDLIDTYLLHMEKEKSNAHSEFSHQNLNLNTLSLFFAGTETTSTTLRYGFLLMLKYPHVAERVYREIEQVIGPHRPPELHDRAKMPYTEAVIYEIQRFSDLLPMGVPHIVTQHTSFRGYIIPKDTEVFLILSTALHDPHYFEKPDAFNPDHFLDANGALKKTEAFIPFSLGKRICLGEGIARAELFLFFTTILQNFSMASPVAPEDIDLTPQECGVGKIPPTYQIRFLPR

[9] = biological target: T3, Cytochrome P450 1A2 (Homo sapiens, UniProt P05177); test: Inhibition of human recombinant CYP1A2 expressed in baculovirus-infected insect cells preincubated for 15 mins followed by substrate addition measured after 30 mins by luminescence assay; format: ADME; details: recombinant enzyme, 0.5 h
T3 sequence (P05177 whole entry): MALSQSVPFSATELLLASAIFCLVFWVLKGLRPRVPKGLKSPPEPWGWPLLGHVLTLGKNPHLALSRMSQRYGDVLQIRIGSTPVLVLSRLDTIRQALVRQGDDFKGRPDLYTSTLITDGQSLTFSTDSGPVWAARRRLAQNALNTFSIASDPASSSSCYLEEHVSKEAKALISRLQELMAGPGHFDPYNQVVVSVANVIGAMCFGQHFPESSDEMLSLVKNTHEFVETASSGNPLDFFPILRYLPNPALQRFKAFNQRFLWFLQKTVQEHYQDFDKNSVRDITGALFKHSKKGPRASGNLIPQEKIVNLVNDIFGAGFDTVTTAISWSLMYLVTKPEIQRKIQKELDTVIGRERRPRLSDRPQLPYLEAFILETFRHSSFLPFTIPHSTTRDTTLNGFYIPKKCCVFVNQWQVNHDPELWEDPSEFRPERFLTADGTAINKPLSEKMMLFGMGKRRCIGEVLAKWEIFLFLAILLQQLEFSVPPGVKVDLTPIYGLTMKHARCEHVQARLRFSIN

[10] = test system: Plasmodium berghei; test: Antimalarial activity against Plasmodium berghei ANKA expressing GFP infected in NMRI mouse assessed as mean survival days at 100 mg/kg/day, po qd for 4 days measured at 24 hrs after last dose; format: functional
Summary of the method: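 P. berghei-infected mice dosed orally once daily on days 0–3, starting 4 h postinfection, in groups of 3, 10, 30 and 100 mg/kg/day. Red blood cell parasitemia and plasma exposure measured on day 4, 24 h after the last dose. Mean survival days then monitored over 26 further days.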

[11] = test system: Plasmodium berghei; test: Antimalarial activity against Plasmodium berghei ANKA expressing GFP infected in NMRI mouse assessed as reduction in parasitemia at 100 mg/kg/day, po qd for 4 days measured at 24 hrs after last dose relative to control; format: functional; set-up: scale not given: the % may be the effect or the level left
Summary of the method: (§1)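 P. berghei-infected mice dosed orally once daily on days 0–3, first dose 4 h postinfection, at 3, 10, 30 and 100 mg/kg/day. Red blood cell parasitemia and plasma exposure measured on day 4, 24 h after last dose; ED50 derived from dose-response; survival then monitored for 26 further days as mean survival days.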

[12] = test system: Plasmodium berghei; test: Antimalarial activity against Plasmodium berghei ANKA expressing GFP infected in po dosed NMRI mouse assessed as reduction in parasitemia administered qd for 4 days measured at 24 hrs after last dose; format: functional; summary of the method: as §1
[13] = AUC in NMRI mouse at 1 mg/kg, iv and 5 mg/kg, po by LC-MS/MS analysis; format: ADME, organism-based; details: plasma
[14] = Cmax in NMRI mouse at 1 mg/kg, iv and 5 mg/kg, po by LC-MS/MS analysis; format: ADME, organism-based; details: in vivo
[15] = Terminal half life in NMRI mouse at 5 mg/kg, po by LC-MS/MS analysis; format: ADME, organism-based; set-up: dose 5 mg/kg, route oral; details: in vivo, read-out: beta t1/2 (converted)
[16] = Volume of distribution at steady state in NMRI mouse at 1 mg/kg, iv by LC-MS/MS analysis; format: ADME, organism-based; set-up: dose 1 mg/kg, route intravenous; details: in vivo, read-out: Vdss
[17] = Oral bioavailability in NMRI mouse at 5 mg/kg by LC-MS/MS analysis; format: ADME, organism-based; details: in vivo
[18] = test system: Plasmodium falciparum; test: Antimalarial activity against chloroquine, pyrimethamine, quinine-resistant Plasmodium falciparum V1S; format: functional; details: VS/1
[19] = test system: Plasmodium falciparum; test: Antimalarial activity against chloroquine, pyrimethamine, cycloguanil-resistant Plasmodium falciparum 7G8; format: functional, organism-based
[20] = test system: Plasmodium falciparum; test: Antimalarial activity against mefloquine-resistant Plasmodium falciparum TM91C235; format: functional, organism-based
[21] = test system: Plasmodium falciparum; test: Antimalarial activity against chloroquine, pyrimethamine, sulfadoxine and quinine-resistant Plasmodium falciparum W2; format: functional, organism-based
[22] = test system: Plasmodium falciparum; test: Antimalarial activity against chloroquine, pyrimethamine, sulfadoxine, quinine and mefloquine-sensitive Plasmodium falciparum D6; format: functional, organism-based
[23] = test system: Plasmodium falciparum; test: Antimalarial activity against drug-sensitive Plasmodium falciparum NF54; format: functional, organism-based
[24] = test system: Plasmodium falciparum; test: Antimalarial activity against chloroquine and pyrimethamine-resistant Plasmodium falciparum K1; format: functional, organism-based
Summary of the method: (§2)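 P. falciparum cultured with test drug in human red blood cells for 3 days. Growth read out as hypoxanthine incorporation.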

[25] = test system: Plasmodium falciparum; test: Antimalarial activity against chloroquine-resistant Plasmodium falciparum K1 infected in human RBC; format: functional, organism-based; summary of the method: as §2

Chain of Cytochrome P450 2C19 (P33261 whole entry): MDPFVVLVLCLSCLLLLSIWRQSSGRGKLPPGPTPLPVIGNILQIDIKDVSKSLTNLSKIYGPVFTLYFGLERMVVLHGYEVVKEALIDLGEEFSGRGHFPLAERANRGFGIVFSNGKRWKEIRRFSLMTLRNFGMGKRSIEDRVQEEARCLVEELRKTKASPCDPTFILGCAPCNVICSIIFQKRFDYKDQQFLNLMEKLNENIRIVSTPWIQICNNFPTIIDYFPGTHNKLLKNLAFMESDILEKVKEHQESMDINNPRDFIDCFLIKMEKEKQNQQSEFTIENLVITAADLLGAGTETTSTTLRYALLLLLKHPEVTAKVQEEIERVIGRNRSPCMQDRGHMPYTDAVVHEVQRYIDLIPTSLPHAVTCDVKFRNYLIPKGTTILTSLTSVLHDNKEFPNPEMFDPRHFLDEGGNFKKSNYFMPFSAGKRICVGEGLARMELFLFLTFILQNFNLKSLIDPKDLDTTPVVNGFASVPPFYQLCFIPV
Chain of Voltage-gated inwardly rectifying potassium channel KCNH2 (Q12809 whole entry): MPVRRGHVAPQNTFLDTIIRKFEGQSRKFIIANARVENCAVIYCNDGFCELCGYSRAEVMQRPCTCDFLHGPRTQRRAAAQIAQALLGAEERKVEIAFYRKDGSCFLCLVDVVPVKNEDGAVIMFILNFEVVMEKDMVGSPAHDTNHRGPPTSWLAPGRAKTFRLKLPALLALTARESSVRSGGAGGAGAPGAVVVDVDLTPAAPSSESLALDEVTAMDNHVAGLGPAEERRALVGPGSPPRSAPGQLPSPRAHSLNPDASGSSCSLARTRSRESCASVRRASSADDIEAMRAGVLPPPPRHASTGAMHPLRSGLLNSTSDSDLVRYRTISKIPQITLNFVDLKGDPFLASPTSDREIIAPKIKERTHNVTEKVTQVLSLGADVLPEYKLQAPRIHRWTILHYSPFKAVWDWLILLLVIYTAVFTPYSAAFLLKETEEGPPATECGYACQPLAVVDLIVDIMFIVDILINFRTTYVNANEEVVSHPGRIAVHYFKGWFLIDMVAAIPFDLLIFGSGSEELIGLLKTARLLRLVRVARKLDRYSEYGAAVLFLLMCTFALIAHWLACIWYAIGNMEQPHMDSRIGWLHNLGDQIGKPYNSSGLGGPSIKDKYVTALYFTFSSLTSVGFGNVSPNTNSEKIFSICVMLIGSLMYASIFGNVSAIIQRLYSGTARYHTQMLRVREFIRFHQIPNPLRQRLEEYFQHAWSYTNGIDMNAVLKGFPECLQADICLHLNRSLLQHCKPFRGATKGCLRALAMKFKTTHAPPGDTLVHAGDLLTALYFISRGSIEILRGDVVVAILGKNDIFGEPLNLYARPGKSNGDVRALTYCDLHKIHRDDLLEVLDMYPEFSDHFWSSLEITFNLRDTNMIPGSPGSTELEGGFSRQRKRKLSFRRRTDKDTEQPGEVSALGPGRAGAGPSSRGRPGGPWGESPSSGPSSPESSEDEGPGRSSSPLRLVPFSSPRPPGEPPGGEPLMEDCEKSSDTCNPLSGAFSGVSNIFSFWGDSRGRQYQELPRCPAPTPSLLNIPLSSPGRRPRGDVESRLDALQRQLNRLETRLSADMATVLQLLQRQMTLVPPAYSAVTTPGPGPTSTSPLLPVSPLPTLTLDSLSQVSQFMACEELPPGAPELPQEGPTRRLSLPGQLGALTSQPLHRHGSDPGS
Chain of Cytochrome P450 2D6 (P10635 whole entry): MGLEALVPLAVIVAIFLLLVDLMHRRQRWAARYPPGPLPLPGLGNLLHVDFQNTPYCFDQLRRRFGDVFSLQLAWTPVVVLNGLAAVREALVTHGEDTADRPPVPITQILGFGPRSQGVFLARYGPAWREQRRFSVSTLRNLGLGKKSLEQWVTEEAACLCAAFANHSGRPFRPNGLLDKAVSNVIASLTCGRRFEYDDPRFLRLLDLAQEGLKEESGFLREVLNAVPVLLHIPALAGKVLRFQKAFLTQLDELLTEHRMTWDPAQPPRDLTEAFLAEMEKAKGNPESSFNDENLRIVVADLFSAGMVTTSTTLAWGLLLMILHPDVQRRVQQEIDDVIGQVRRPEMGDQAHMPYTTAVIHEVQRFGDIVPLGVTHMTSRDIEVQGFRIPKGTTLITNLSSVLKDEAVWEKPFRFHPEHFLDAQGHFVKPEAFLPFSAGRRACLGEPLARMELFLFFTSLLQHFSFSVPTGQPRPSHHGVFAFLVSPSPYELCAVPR
Chain of Cytochrome P450 3A4 (P08684 whole entry): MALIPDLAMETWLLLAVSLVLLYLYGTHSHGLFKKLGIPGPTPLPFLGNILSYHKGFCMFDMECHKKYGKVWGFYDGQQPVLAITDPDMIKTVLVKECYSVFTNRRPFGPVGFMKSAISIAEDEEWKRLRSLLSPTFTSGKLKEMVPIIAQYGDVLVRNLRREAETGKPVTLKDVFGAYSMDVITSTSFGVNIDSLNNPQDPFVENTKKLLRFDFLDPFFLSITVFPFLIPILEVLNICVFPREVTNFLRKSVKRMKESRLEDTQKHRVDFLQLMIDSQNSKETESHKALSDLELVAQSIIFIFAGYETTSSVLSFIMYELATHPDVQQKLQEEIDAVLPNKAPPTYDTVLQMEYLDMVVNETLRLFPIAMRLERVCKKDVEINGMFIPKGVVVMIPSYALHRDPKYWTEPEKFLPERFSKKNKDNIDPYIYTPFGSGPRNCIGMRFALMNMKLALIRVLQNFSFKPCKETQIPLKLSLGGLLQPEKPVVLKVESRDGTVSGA
Chain of Cytochrome P450 2C9 (P11712 whole entry): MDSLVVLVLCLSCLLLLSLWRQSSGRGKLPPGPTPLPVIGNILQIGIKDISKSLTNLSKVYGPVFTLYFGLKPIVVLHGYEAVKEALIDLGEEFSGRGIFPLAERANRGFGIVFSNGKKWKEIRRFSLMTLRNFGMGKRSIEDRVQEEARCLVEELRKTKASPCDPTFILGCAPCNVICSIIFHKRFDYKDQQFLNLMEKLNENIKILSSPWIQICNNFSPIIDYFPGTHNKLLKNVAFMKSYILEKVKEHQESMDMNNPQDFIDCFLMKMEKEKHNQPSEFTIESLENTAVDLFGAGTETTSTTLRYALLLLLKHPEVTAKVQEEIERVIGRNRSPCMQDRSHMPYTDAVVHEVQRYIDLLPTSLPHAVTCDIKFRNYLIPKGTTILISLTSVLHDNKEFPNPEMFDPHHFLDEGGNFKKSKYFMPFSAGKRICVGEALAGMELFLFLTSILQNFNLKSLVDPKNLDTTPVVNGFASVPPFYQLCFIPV

SMILES: O=C(CN1CCN(CC2CCCCC2)CC1)Cn1c2ccc(Cl)cc2c2cc(Cl)ccc21
IC50 [1]: 448 nM

SMILES: FC(CN1CCN(CC2CCCCC2)CC1)Cn1c2ccc(Br)cc2c2cc(Br)ccc21 (stereo not given)
IC50 [1]: 106 nM

SMILES: O[C@@H](CNC1CCCCC1)Cn1c2ccc(Br)cc2c2cc(Br)ccc21
inhibition (INH) [2]: Active
Activity [1]: Active
inhibition (INH) [3]: Active
inhibition (INH) [4]: Active
inhibition (INH) [5]: Active
inhibition (INH) [6]: Active
inhibition (INH) [7]: Active
inhibition (INH) [8]: Active
inhibition (INH) [9]: Active

SMILES: OC(CN1CCN(CC2CCCCC2)CC1)Cn1c2ccc(Cl)cc2c2cc(Cl)ccc21 (stereo not given)
Activity [10]: Active
Activity [11]: 99.93%
Activity [12]: Dose dependent effect
ED50 [12]: 34.5 mg/kg/day
AUC [13]: 1580 ng·h/mL
Cmax [14]: 135 ng/mL
half-life [15]: 8 h
Vd [16]: 15 L/kg
bioavailability [17]: 50%
Activity [18]: Active
Activity [19]: Active
Activity [20]: Active
Activity [21]: Active
Activity [22]: Active
Activity [23]: Active
Activity [24]: Active
IC50 [1]: 16 nM

SMILES: C[C@@H]1CC[C@H]2[C@@H](C)C(=O)O[C@@H]3O[C@@]4(C)CC[C@@H]1[C@]32OO4 [ARTEMISININ]
IC50 [25]: 5.4 nM

SMILES: O[C@H](CNC1CCCCC1)Cn1c2ccc(Br)cc2c2cc(Br)ccc21
inhibition (INH) [2]: Active
Activity [1]: Active
inhibition (INH) [3]: Active
inhibition (INH) [4]: Active
inhibition (INH) [5]: Active
inhibition (INH) [6]: Active
inhibition (INH) [7]: Active
inhibition (INH) [8]: Active
inhibition (INH) [9]: Active

SMILES: Clc1ccc2c(c1)c1cc(Cl)ccc1n2CCCN1CCN(CC2CCCCC2)CC1
IC50 [1]: 707 nM

SMILES: CC12CCC(CN(CC(O)Cn3c4ccc(Cl)cc4c4cc(Cl)ccc43)C1)C2(C)C (stereo not given)
IC50 [25]: 57 nM

More lines, now with the values ahead:

IC50 [1]: 344 nM
SMILES: O=C1CN(Cc2ccccc2)CCN1CC(O)Cn1c2ccc(Cl)cc2c2cc(Cl)ccc21 (stereo not given)

IC50 [1]: 27 nM
SMILES: OC(CN1CCN(Cc2ccccc2)CC1)Cn1c2ccc(Br)cc2c2cc(Br)ccc21 (stereo not given)

IC50 [1]: 3310 nM
SMILES: COC(CN1CCN(Cc2ccccc2)CC1)Cn1c2ccccc2c2ccccc21 (stereo not given)

IC50 [1]: 275 nM
SMILES: OC(CN1CCN(Cc2ccccc2)CC1)Cn1c2ccccc2c2ccccc21 (stereo not given)

IC50 [1]: 165 nM
SMILES: OC(CN1CCN(Cc2ccccc2)CC1)Cn1c2ccccc2c2cc(Cl)ccc21 (stereo not given)
